Reference: ChEMBL document CHEMBL4732034, “Amino alcohol acrylonitriles as broad spectrum and tumour selective cytotoxic agents” (RSC Med Chem, 2021)

Experiments:
[1] = target: T1, Aryl hydrocarbon receptor (Homo sapiens, UniProt P35869); assay: Activation of AhR in human HT29-Lucia cells expressing secreted Lucia luciferase reporter gene assessed as increase in receptor transactivation by measuring fold increase in reporter activity at 5 uM measured after 24 hrs by luciferase reporter gene assay relative to control; format: cell-based; settings: HT-29, human, read-out: FC
T1 sequence (P35869 whole entry): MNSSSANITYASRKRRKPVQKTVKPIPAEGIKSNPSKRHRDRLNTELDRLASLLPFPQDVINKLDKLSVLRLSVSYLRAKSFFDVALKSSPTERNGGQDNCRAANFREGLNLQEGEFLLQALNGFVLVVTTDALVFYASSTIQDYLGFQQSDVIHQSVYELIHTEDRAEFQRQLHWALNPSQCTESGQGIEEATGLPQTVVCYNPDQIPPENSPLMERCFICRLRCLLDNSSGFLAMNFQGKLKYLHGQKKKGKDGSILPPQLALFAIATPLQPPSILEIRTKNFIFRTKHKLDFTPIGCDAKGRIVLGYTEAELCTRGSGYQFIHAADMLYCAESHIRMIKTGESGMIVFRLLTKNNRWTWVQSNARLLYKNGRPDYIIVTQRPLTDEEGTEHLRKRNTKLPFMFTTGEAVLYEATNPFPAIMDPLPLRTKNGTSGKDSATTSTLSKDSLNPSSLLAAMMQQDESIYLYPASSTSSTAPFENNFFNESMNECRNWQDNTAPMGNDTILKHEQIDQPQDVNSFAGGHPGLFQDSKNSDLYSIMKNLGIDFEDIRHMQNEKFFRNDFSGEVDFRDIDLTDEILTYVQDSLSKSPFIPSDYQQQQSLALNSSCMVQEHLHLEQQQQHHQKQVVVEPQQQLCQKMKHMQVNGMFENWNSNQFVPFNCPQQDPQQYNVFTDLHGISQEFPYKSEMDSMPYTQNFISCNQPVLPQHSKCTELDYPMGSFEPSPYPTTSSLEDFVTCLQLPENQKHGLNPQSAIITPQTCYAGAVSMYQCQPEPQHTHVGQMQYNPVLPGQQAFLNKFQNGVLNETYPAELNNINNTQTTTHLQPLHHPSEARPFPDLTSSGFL
Outline: (§1)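 HT29-Lucia cells (stable secreted Lucia luciferase reporter under a minimal promoter with the human CYP1A1 regulatory sequence, six DREs) were grown without antibiotics for 24 h before compound addition. At 24 and 48 h, supernatant was read by luminescence with QUANTI-Luc. Assays were run twice, and values are fold-change versus DMSO-treated cells. FICZ and CH223191 (5 μM) were included as controls.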

[2] = target: T1, Aryl hydrocarbon receptor; assay: Activation of AhR in human HT29-Lucia cells expressing secreted Lucia luciferase reporter gene assessed as increase in receptor transactivation by measuring fold increase in reporter activity at 5 uM measured after 48 hrs by luciferase reporter gene assay relative to control; format: cell-based; settings: HT-29, human, read-out: FC; outline: as §1
U-87 MG = assay: Cytotoxicity against human U87 cells assessed as growth inhibition measured after 72 hrs by SRB assay; format: functional, U-87MG ATCC
Outline: (§2)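 Cancer lines were kept in DMEM with 10% FBS and glutamine at 37 °C, 5% CO2, and seeded at 2500–4000 cells per well in duplicate. Compound (from 40 mM DMSO stocks) was added 24 h after plating and left for 72 h. Cells were TCA-fixed, stained with SRB and read at 540 nm. GI50 came from an eight-point dose-response, using the change from day-0 optical density, with three to four independent replicates.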

NCI-H460 = assay: Cytotoxicity against human H460 cells assessed as growth inhibition measured after 72 hrs by SRB assay; format: functional; outline: as §2
[3] = Cytotoxicity against human MCF10A cells assessed as growth inhibition measured after 72 hrs by SRB assay; format: cell-based, MCF-10A
MCF7 = assay: Cytotoxicity against human MCF-7 cells assessed as growth inhibition measured after 72 hrs by SRB assay; format: functional; outline: as §2
HT-29 = assay: Cytotoxicity against human HT29 cells assessed as growth inhibition measured after 72 hrs by SRB assay; format: functional; outline: as §2
A2780 = assay: Cytotoxicity against human A2780 cells assessed as growth inhibition measured after 72 hrs by SRB assay; format: functional; outline: as §2
DU-145 = assay: Cytotoxicity against human DU-145 cells assessed as growth inhibition measured after 72 hrs by SRB assay; format: functional; outline: as §2
A-431 = assay: Cytotoxicity against human A431 cells assessed as growth inhibition measured after 72 hrs by SRB assay; format: functional; outline: as §2
[4] = Cytotoxicity against human SJG2 cells assessed as growth inhibition measured after 72 hrs by SRB assay; format: functional; settings: SJ-G2; outline: as §2
MIA PaCa-2 = assay: Cytotoxicity against human MIA cells assessed as growth inhibition measured after 72 hrs by SRB assay; format: functional; outline: as §2
BE(2)-C = assay: Cytotoxicity against human BE2C cells assessed as growth inhibition measured after 72 hrs by SRB assay; format: functional; outline: as §2
[5] = Selectivity index, ratio of GI50 for human MCF10A cells to GI50 for human HT-29 cells by SRB assay; format: toxicity; settings: MCF10A cells versus HT-29 cells, read-out: RatioGI50
Outline: (§3)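 Fold selectivity is the MCF10A GI50 divided by the cancer-line GI50. Each GI50 is from the 72 h SRB assay: eight-point dose-response, day-0 optical density baseline, three to four separate replicates.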

[6] = Selectivity index, ratio of GI50 for human MCF10A cells to GI50 for human MCF-7 cells by SRB assay; format: toxicity; settings: MCF10A cells versus MCF-7 cells, read-out: RatioGI50; outline: as §3
[7] = Selectivity index, ratio of GI50 for human MCF10A cells to GI50 for human A2780 cells by SRB assay; format: toxicity; settings: MCF10A cells versus A2780 cells, read-out: RatioGI50; outline: as §3
T47D = assay: Cytotoxicity against human T47D cells assessed as growth inhibition measured after 72 hrs by SRB assay; format: functional; outline: as §2
[8] = Selectivity index, ratio of GI50 for human MCF10A cells to GI50 for human MDA-MB-468 cells by SRB assay; format: toxicity; settings: MCF10A cells versus MDA-MB-468 cells, read-out: RatioGI50; outline: as §3
[9] = Selectivity index, ratio of GI50 for human MCF10A cells to GI50 for human T47D cells by SRB assay; format: toxicity; settings: MCF10A cells versus T47D cells, read-out: RatioGI50; outline: as §3
MDA-MB-468 = assay: Cytotoxicity against human MDA-MB-468 cells assessed as growth inhibition measured after 72 hrs by SRB assay; format: functional; outline: as §2

Structure (SMILES)	fold induction at 5 µM [1]	fold induction at 5 µM [2]	GI50 (U-87 MG)	GI50 (NCI-H460)	GI50 at 72 h [3]	GI50 (MCF7)	GI50 (HT-29)	GI50 (A2780)	GI50 (DU-145)	GI50 (A-431)	GI50 [4]	GI50 (MIA PaCa-2)	GI50 (BE(2)-C)	selectivity ratio [5]	selectivity ratio [6]	selectivity ratio [7]	GI50 (T47D)	selectivity ratio [8]	selectivity ratio [9]	GI50 (MDA-MB-468)
O=Cc1c2[nH]c3ccccc3c2cc2[nH]c3ccccc3c12	2.85	4.82																		
CN1CCN(CC(O)COc2ccc(/C=C(\C#N)c3ccc(Cl)c(Cl)c3)cc2)CC1 (racemic)			2.7 µM	2.6 µM	2.4 µM	2.3 µM	1.2 µM	2.5 µM	2.4 µM	1.8 µM	2.2 µM	2.6 µM	2.4 µM							
N#C/C(=C\c1ccc(OCC(O)CN2CCOCC2)cc1)c1ccc(Cl)c(Cl)c1 (racemic)			17 µM	8.7 µM	5.6 µM	5.3 µM	3.1 µM	8.9 µM	13 µM	3 µM	9.3 µM	13 µM	3 µM							
CC1CCCCN1CC(O)COc1ccc(/C=C(\C#N)c2ccc(Cl)c(Cl)c2)cc1 (racemic)			2.9 µM	2.7 µM	2.5 µM	2.1 µM	0.36 µM	2.7 µM	3 µM	1.6 µM	2.8 µM	2.7 µM	2.4 µM	6.9						
COc1ccc(NCC(O)COc2ccc(/C=C(\C#N)c3ccc(Cl)c(Cl)c3)cc2)cc1 (racemic)			29 µM	16 µM	19 µM	5.2 µM	3.7 µM	17 µM	28 µM	62 µM	32 µM	27 µM	41 µM	5.1	3.6					
N#C/C(=C\c1ccc(OCC(O)CNC23CC4CC(CC(C4)C2)C3)cc1)c1ccc(Cl)c(Cl)c1 (racemic)			2.5 µM	1.8 µM	2.5 µM	2 µM	0.89 µM	1.7 µM	2.5 µM	2.1 µM	2 µM	1.9 µM	2.2 µM							
N#C/C(=C\c1ccc(OCC(O)CN2CCCCCC2)cc1)c1ccc(Cl)c(Cl)c1 (racemic)			3.8 µM	3.5 µM	3.1 µM	2.8 µM	1.7 µM	3 µM	4.6 µM	2.9 µM	5.3 µM	5.5 µM	2.6 µM							
CN(C)CC(O)COc1ccc(/C=C(\C#N)c2ccc(Cl)c(Cl)c2)cc1 (racemic)			3.2 µM	2.8 µM	2.8 µM	1.9 µM	0.75 µM	2.5 µM	2.7 µM	1.6 µM	2.7 µM	2.3 µM	2.5 µM	3.7						
N#C/C(=C\c1ccc(OCC(O)CN2CCCCC2)cc1)c1ccc(Cl)c(Cl)c1 (racemic)			3 µM	3 µM	2.5 µM	2.5 µM	0.66 µM	2.7 µM	2.9 µM	2.1 µM	2.5 µM	2.6 µM	2.5 µM	3.8						
CC1CCCN(CC(O)COc2ccc(/C=C(\C#N)c3ccc(Cl)c(Cl)c3)cc2)C1 (racemic)			2.8 µM	2.9 µM	2.5 µM	2.3 µM	2.4 µM	2.8 µM	4 µM	2.5 µM	2.8 µM	3.3 µM	2.6 µM							
N#C/C(=C\c1ccc(OCC(O)CN2CCCC2)cc1)c1ccc(Cl)c(Cl)c1 (racemic)			5.6 µM	3 µM	2.9 µM	2.8 µM	1.5 µM	2.7 µM	4.2 µM	2.6 µM	3.7 µM	5.6 µM	2.8 µM							
N#C/C(=C\c1ccc(OCC(O)CNc2ccccc2)cc1)c1ccc(Cl)c(Cl)c1 (racemic)			26 µM	14 µM	18 µM	13 µM	10 µM	4.4 µM	22 µM	16 µM	18 µM	17 µM	13 µM			4				
N#C/C(=C\c1ccc(OCC(O)CN2CCC(c3ccccc3)CC2)cc1)c1ccc(Cl)c(Cl)c1 (racemic)			2.9 µM	2.7 µM	2.5 µM	2.5 µM	1.9 µM	2.7 µM	2.7 µM	2.6 µM	2.5 µM	2.4 µM	2.6 µM							
CC(=O)N1CCN(CC(O)COc2ccc(/C=C(\C#N)c3ccc(Cl)c(Cl)c3)cc2)CC1 (racemic)			21 µM	14 µM	16 µM	5.3 µM	8.6 µM	6.9 µM	15 µM	10 µM	13 µM	16 µM	11 µM		3		6.8 µM	2.7	2.3	5.9 µM
N#C/C(=C\c1ccc(OCC(O)CN2CCN(c3ccc(Br)cc3)CC2)cc1)c1ccc(Cl)c(Cl)c1 (racemic)			> 50 µM	> 50 µM	49 µM	24 µM	16 µM	14 µM	31 µM	> 50 µM	21 µM	57 µM	40 µM			3.5				
N#C/C(=C\c1ccc(OCC(O)CNC2C3CC4CC(C3)CC2C4)cc1)c1ccc(Cl)c(Cl)c1 (racemic)			2.7 µM	2.7 µM	2.7 µM	2.1 µM	1.4 µM	2.5 µM	2.6 µM	2.8 µM	2.6 µM	2.4 µM	2.6 µM							
CC1CCN(CC(O)COc2ccc(/C=C(\C#N)c3ccc(Cl)c(Cl)c3)cc2)CC1 (racemic)			2.9 µM	2.9 µM	2.7 µM	2.3 µM	1.7 µM	2.7 µM	4.6 µM	2.6 µM	3 µM	3.4 µM	2.6 µM							
